Results taken from ChEMBL document CHEMBL4325852, “Design, synthesis, and discovery of ocotillol-type amide derivatives as orally available modulators of P-glycoprotein-mediated multidrug resistance” (Eur J Med Chem, 2019).
The source made the active and inactive calls. No cut-off for these calls is given here.

Key:
[1] = Cytotoxicity against human KBV cells assessed as cell survival at 10 uM after 72 hrs by MTT assay relative to control; assay type: cell-based; conditions: read-out: Survival
Procedure, shortened: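 KBV (Pgp-overexpressing MDR line) grown in DMEM/10% FCS, kept in 10 nM paclitaxel; seeded, compound (DMSO stock) added next day, 72 h; MTT 2 h, formazan in DMSO, A570 gives survival vs DMSO solvent control; n = 1-3 independent experiments, mean ± SD.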

[2] = target: T1, ATP-dependent translocase ABCB1 (Homo sapiens, UniProt P08183); experiment: Reversal of P-gp-mediated multidrug resistance in human KBV cells assessed as potentiation of paclitaxel-induced cytotoxicity by measuring cell survival at 10 uM after 72 hrs by MTT assay (reference value: 104 +/- 8%); assay type: cell-based
T1 sequence (P08183 whole entry): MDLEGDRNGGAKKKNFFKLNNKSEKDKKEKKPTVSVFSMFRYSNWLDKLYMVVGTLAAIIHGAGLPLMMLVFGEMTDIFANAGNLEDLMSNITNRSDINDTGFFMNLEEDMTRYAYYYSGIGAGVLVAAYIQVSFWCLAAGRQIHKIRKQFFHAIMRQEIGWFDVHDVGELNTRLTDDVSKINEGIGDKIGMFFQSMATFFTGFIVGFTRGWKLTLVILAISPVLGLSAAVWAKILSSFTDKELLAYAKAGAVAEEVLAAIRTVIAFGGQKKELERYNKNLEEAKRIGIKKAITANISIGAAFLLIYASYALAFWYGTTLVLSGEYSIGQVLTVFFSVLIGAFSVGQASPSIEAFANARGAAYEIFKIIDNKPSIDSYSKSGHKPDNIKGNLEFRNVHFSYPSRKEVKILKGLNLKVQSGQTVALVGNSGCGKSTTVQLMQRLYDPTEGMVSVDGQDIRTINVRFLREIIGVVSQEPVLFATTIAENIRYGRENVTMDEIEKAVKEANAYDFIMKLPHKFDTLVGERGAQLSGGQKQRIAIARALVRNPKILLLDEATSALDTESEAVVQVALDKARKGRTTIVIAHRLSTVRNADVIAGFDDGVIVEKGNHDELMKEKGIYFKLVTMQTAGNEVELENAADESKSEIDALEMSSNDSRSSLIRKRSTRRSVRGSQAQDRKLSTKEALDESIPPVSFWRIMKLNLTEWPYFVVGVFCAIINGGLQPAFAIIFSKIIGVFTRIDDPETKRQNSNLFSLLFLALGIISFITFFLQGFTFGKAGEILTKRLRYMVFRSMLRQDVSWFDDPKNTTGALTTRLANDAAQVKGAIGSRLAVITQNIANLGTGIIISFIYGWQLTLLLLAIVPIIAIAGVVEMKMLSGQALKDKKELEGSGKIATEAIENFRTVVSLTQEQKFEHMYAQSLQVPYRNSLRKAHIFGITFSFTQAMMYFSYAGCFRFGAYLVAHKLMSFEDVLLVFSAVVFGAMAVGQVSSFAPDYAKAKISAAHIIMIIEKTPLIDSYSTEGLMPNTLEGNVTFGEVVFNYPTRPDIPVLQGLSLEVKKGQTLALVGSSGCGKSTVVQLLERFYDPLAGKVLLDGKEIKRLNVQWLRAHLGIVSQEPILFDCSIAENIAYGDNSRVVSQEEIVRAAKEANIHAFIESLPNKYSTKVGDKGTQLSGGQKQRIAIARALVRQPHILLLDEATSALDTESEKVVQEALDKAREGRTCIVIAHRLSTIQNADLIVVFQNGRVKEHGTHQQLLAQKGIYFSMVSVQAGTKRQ

[3] = target: T1, ATP-dependent translocase ABCB1; experiment: Reversal of P-gp-mediated multidrug resistance in human KBV cells assessed as potentiation of paclitaxel-induced cytotoxicity by measuring cell survival at 5 uM after 72 hrs by MTT assay (reference value: 104 +/- 8%); assay type: cell-based
[4] = target: T1, ATP-dependent translocase ABCB1; experiment: Reversal of P-gp-mediated multidrug resistance in human KBV cells assessed as potentiation of paclitaxel-induced cytotoxicity by measuring decrease in paclitaxel IC50 at 5 uM after 72 hrs by MTT assay relative to paclitaxel alone; assay type: cell-based
[5] = target: T1, ATP-dependent translocase ABCB1; experiment: Reversal of P-gp-mediated multidrug resistance in human KBV cells assessed as potentiation of paclitaxel-induced cytotoxicity by measuring decrease in paclitaxel IC50 at 10 uM after 72 hrs by MTT assay relative to paclitaxel alone; assay type: cell-based
[6] = Cell cycle arrest in human KBV cells assessed as accumulation at sub-G1 phase at 10 uM after 24 hrs by propidium iodide staining based flow cytometry (reference value: 2.21 +/- 1.02%); assay type: ADME
Procedure, shortened: (§1)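 KBV cells (grown in DMEM with 10% fetal calf serum and penicillin/streptomycin, with 10 nM paclitaxel added to maintain resistance) seeded at 3×10^5 per well and cultured 24 h. Test compound added, with or without paclitaxel 0.1 μM, for 24 h. Cells fixed in 70% ethanol overnight at –20 °C, stained 30 min with PI plus RNase A, and analysed by flow cytometry; mean ± SD, n = 3.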

[7] = Cell cycle arrest in human KBV cells assessed as accumulation at G0/G1 phase at 10 uM after 24 hrs by propidium iodide staining based flow cytometry (reference value: 70.35 +/- 0.79%); assay type: ADME; procedure, shortened: as §1
[8] = Cell cycle arrest in human KBV cells assessed as accumulation at S phase at 10 uM after 24 hrs by propidium iodide staining based flow cytometry (reference value: 10.03 +/- 0.75%); assay type: ADME; procedure, shortened: as §1
[9] = Cell cycle arrest in human KBV cells assessed as accumulation at G2/M phase at 10 uM after 24 hrs by propidium iodide staining based flow cytometry (reference value: 19.62 +/- 1.54%); assay type: ADME; procedure, shortened: as §1
[10] = target: T1, ATP-dependent translocase ABCB1; experiment: Reversal of P-gp-mediated multidrug resistance in human KBV cells assessed as potentiation of paclitaxel-induced cell cycle arrest by measuring accumulation at sub-G1 phase at 5 uM after 24 hrs by propidium iodide staining based flow cytometry (reference value: 2.29 +/- 0.39%); procedure, shortened: as §1
[11] = target: T1, ATP-dependent translocase ABCB1; experiment: Reversal of P-gp-mediated multidrug resistance in human KBV cells assessed as potentiation of paclitaxel-induced cell cycle arrest by measuring accumulation at G0/G1 phase at 5 uM after 24 hrs by propidium iodide staining based flow cytometry (reference value: 71.11 +/- 2%); procedure, shortened: as §1
[12] = target: T1, ATP-dependent translocase ABCB1; experiment: Reversal of P-gp-mediated multidrug resistance in human KBV cells assessed as potentiation of paclitaxel-induced cell cycle arrest by measuring accumulation at S phase at 5 uM after 24 hrs by propidium iodide staining based flow cytometry (reference value: 12.54 +/- 4.01%); procedure, shortened: as §1
[13] = target: T1, ATP-dependent translocase ABCB1; experiment: Reversal of P-gp-mediated multidrug resistance in human KBV cells assessed as potentiation of paclitaxel-induced cell cycle arrest by measuring accumulation at G2/M phase at 5 uM after 24 hrs by propidium iodide staining based flow cytometry (reference value: 16.35 +/- 2.02%); procedure, shortened: as §1
[14] = target: T1, ATP-dependent translocase ABCB1; experiment: Inhibition of P-gp-mediated Rh-123 efflux in human KBV cells assessed as Rh-123 accumulation preincubated for 2 hrs followed by Rh-123 addition measured after 30 mins by flow cytometry; assay type: cell-based; conditions: 0.5 h
Procedure, shortened: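 KBV cells treated with or without compound for 2 h at the indicated concentrations, then loaded with 10 μM Rhodamine123 for 30 min. Cells harvested, washed three times in PBS and analysed by flow cytometry.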

P-gp (ABCB1) ATPase = P-gp (ABCB1) ATPase (Homo sapiens, UniProt P08183); experiment: Stimulation of P-gp ATPase activity (unknown origin) at 0.5 mM preincubated for 5 mins followed by Mg-ATP addition measured after 40 mins by ATP-Glo luminescence assay relative to control; conditions: read-out: FC
P-gp (ABCB1) ATPase, sequence (P08183 whole entry): as above

[15] = target: T1, ATP-dependent translocase ABCB1; experiment: Stimulation of P-gp ATPase activity (unknown origin) assessed as increase in ATP consumption preincubated for 5 mins followed by Mg-ATP addition measured after 40 mins by ATP-Glo luminescence assay relative to control
[16] = Potentiation of paclitaxel-induced antitumor activity against human KBV cells xenografted in Balb/c nude mouse assessed as tumor growth inhibition at 10 mg/kg, po via gavage for 2 weeks cotreated with 30 mg/kg, ip paclitaxel (reference value: 17.9%); assay type: functional
[17] = Cytotoxicity against human KBV cells xenografted in Balb/c nude mouse assessed as tumor growth inhibition at 10 mg/kg, po via gavage for 2 weeks relative to control; assay type: organism-based; conditions: in vivo, 336 h
[18] = Toxicity in Balb/c nude mouse xenografted with human KBV cells assessed as body weight at 10 mg/kg, po via gavage for 2 weeks cotreated with 30 mg/kg, ip paclitaxel (reference value: 19.84 to 20.62 g); assay type: organism-based; conditions: in vivo, 336 h
[19] = Toxicity in Balb/c nude mouse xenografted with human KBV cells assessed as body weight at 10 mg/kg, po via gavage for 2 weeks (reference value: 19.84 to 20.62 g); assay type: organism-based; conditions: in vivo, 336 h
Homo sapiens = species: Homo sapiens; experiment: Downregulation of P-gp protein expression in human KBV cells by western blot analysis; assay type: functional, cell-based

Structure (SMILES)	viability at 72 h, 10 µM [1] [%]	Survival [2] [%]	Survival [3] [%]	fold change (FC) [4]	fold change (FC) [5]	Activity [6] [%]	Activity [7] [%]	Activity [8] [%]	Activity [9] [%]	further results
CC(C)(O)[C@H]1CC[C@@](C)([C@H]2CC[C@]3(C)[C@@H]2[C@H](O)C[C@@H]2[C@@]4(C)CC[C@H](N)C(C)(C)[C@@H]4CC[C@]23C)O1	125	43	72	10	28.11	–	–	–	–	–
CC(C)(C)OC(=O)NCCCCCC(=O)N[C@H]1CC[C@]2(C)[C@H]3C[C@@H](O)[C@@H]4[C@@H]([C@]5(C)CC[C@H](C(C)(C)O)O5)CC[C@@]4(C)[C@]3(C)CC[C@H]2C1(C)C	128	34	46	27.97	47.85	2.35	73.29	9.22	17.49	Activity [10]: 43.12%; Activity [11]: 44.52%; Activity [12]: 16.05%; Activity [13]: 39.43%; inhibition (INH) [14]: Dose-dependent effect; fold induction at 40 min, 500 µM (P-gp (ABCB1) ATPase): 6.03; Activity [15]: Dose-dependent effect; TGI [16]: 53.73%; TGI [17]: 10.45%; Activity [18]: 15.98 g; Activity [19]: 21.85 g; Activity (Homo sapiens): inactive
COc1ccc(CCN(C)CCCC(C#N)(c2ccc(OC)c(OC)c2)C(C)C)cc1OC (stereo unspecified)	–	43	–	–	–	2.25	68.09	9.99	21.92	–
